# ChEMBL document CHEMBL4819032, “Structure-based design of highly selective 2,4,5-trisubstituted pyrimidine CDK9 inhibitors as anti-cancer agents” (Eur J Med Chem, 2021)
# The source made the active and inactive calls. The calls are words filed in the database; no cut-off is given here.
# How the values were obtained:
# A2780 [1] = assay: Induction of apoptosis in human A2780 cells assessed as late apoptotic cells at 1 uM after 24 hrs by Annexin V-FITC/PI staining based flow cytometric analysis (reference value: 2.8%); assay type: functional
# Outline: (§1)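 A2780 cells cultured 24 h in medium alone or with varying inhibitor concentrations, then stained with FITC-annexin V/PI per kit protocol and analysed by flow cytometry. Run in triplicate and repeated at least twice; significance by one-way ANOVA, p < 0.01.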
# A2780 [2] = assay: Induction of cell cycle arrest in human A2780 cells assessed as accumulation at pre-G1 phase after 24 hrs by propidium iodide staining based flow cytometric analysis; assay type: functional; conditions: dose 0.5-5 µM
# Outline: (§2)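 4 × 10⁵ A2780 cells cultured 24 h in medium alone or with varying inhibitor concentrations, harvested into hypotonic fluorochrome solution (0.1% sodium citrate, 0.1% Triton X-100, propidium iodide, 100 ug/ml RNase A), and DNA content analysed by flow cytometry. Representative of three independent experiments.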
# A2780 [3] = assay: Induction of cell cycle arrest in human A2780 cells assessed as accumulation at S phase at 0.5 uM after 24 hrs by propidium iodide staining based flow cytometric analysis (reference value: 20%); assay type: functional; outline: as §2
# HT-29 = assay: Growth inhibition of human HT-29 cells after 48 hrs by MTT assay; assay type: functional
# A2780 [4] = assay: Induction of cell cycle arrest in human A2780 cells assessed as accumulation at pre-G1 phase at 2 uM after 24 hrs by propidium iodide staining based flow cytometric analysis (reference value: 1.2%); assay type: functional
# A2780 [5] = assay: Induction of apoptosis in human A2780 cells assessed as necrotic cells at 2 uM after 24 hrs by Annexin V-FITC/PI staining based flow cytometric analysis (reference value: 3.6%); assay type: functional; outline: as §1
# [6] = molecular target: Tyrosine-protein kinase Fyn (Homo sapiens) (UniProt P06241); assay: Inhibition of recombinant human full length FYN using KVEKIGEGTYGVVYK as substrate incubated for 40 mins by scintillation counting method
# Chain of Tyrosine-protein kinase Fyn (Homo sapiens) (P06241 2-537 limits assumed): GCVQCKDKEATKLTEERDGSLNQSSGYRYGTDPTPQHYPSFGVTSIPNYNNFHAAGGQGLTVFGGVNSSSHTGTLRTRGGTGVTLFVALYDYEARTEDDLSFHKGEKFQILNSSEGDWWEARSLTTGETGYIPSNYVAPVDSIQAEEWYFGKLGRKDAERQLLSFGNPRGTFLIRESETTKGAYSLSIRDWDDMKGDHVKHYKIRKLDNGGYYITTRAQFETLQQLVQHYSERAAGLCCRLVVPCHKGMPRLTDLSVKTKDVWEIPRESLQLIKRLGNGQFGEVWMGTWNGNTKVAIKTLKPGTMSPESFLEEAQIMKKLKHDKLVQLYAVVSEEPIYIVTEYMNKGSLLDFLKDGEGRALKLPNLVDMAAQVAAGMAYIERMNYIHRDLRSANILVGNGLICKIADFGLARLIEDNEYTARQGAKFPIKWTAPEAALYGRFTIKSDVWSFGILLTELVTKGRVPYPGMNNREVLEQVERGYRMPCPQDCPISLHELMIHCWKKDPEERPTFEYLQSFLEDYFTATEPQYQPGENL
# Outline: (§3)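 The 60-kinase diversity panel was run as a radiometric assay with ATP at each kinase's Km(app). Compound was tested at one fixed concentration across all kinases.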
# A2780 [7] = assay: Induction of apoptosis in human A2780 cells assessed as early apoptotic cells at 1 uM after 24 hrs by Annexin V-FITC/PI staining based flow cytometric analysis (reference value: 1.6%); assay type: functional; outline: as §1
# A2780 [8] = assay: Induction of apoptosis in human A2780 cells assessed as increase in cleaved PARP protein expression at 0.5 to 5 uM after 24 hrs by Western blot analysis; assay type: functional, cell-based; conditions: dose 0.5-5 µM
# Outline: (§4)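 A2780 cells treated for 24 h over a concentration series, then lysates analysed by Western blotting.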
# [9] = molecular target: Vascular endothelial growth factor receptor 2 (Homo sapiens) (UniProt P35968); assay: Inhibition of recombinant human KDR 790 to end residues ) using myelin basic protein as substrate incubated for 40 mins by scintillation counting method; outline: as §3
# Chain of Vascular endothelial growth factor receptor 2 (Homo sapiens) (P35968 whole entry): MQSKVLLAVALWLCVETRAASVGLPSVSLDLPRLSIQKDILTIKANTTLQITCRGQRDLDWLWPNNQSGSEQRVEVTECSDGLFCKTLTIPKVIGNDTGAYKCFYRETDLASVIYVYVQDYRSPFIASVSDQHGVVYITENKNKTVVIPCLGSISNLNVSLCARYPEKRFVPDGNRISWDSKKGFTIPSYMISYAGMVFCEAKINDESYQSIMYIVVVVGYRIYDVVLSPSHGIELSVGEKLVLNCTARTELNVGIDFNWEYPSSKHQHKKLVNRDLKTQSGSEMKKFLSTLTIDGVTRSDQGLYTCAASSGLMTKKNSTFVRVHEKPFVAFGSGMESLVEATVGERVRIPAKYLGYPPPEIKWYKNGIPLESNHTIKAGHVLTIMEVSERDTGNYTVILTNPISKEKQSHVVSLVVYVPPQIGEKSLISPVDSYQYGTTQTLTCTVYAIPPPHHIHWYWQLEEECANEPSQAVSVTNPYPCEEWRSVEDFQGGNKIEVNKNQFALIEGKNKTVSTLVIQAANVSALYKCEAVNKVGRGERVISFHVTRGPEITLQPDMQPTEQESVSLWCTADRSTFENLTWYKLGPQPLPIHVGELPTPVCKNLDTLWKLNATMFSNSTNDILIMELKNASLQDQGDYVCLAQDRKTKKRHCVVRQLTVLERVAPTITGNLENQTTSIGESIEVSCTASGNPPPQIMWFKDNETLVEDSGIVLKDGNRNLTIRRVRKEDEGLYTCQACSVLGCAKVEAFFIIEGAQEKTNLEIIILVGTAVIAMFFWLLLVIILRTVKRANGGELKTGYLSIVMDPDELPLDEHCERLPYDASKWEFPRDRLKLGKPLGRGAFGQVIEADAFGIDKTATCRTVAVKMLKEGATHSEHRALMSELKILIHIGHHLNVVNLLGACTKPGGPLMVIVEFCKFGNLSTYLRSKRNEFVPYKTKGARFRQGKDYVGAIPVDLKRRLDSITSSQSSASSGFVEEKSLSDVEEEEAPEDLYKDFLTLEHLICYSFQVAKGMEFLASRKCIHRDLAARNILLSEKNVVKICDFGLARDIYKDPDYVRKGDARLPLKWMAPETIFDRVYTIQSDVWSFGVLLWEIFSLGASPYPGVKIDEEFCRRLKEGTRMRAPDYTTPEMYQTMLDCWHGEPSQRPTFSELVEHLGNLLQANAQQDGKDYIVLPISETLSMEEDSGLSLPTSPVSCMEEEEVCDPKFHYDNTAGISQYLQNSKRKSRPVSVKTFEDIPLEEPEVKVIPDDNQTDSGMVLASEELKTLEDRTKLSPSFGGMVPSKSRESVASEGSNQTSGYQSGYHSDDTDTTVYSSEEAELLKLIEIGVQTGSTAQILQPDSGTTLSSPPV
# A2780 [10] = assay: Induction of apoptosis in human A2780 cells assessed as late apoptotic cells at 5 uM after 24 hrs by Annexin V-FITC/PI staining based flow cytometric analysis (reference value: 2.8%); assay type: functional; outline: as §1
# A2780 [11] = assay: Induction of apoptosis in human A2780 cells assessed as early apoptotic cells at 2 uM after 24 hrs by Annexin V-FITC/PI staining based flow cytometric analysis (reference value: 1.6%); assay type: functional; outline: as §1
# A2780 [12] = assay: Induction of cell cycle arrest in human A2780 cells assessed as accumulation at pre-G1 phase at 1 uM after 24 hrs by propidium iodide staining based flow cytometric analysis (reference value: 1.2%); assay type: functional
# A2780 [13] = assay: Induction of apoptosis in human A2780 cells assessed as reduction in Mcl-1 protein expression after 24 hrs by Western blot analysis; assay type: functional, cell-based; conditions: dose 0.5-5 µM; outline: as §4
# HCT-116 = assay: Induction of apoptosis in human HCT-116 cells assessed as increase in p21 protein expression at 0.5 to 5 uM after 24 hrs by Western blot analysis; assay type: functional, cell-based; conditions: dose 0.5-5 µM
# MCF7 = assay: Growth inhibition of human MCF7 cells after 48 hrs by MTT assay; assay type: functional
# A2780 [14] = assay: Induction of apoptosis in human A2780 cells assessed as necrotic cells at 0.5 uM after 24 hrs by Annexin V-FITC/PI staining based flow cytometric analysis (reference value: 3.6%); assay type: functional; outline: as §1
# A2780 [15] = assay: Induction of cell cycle arrest in human A2780 cells assessed as accumulation at G2/M phase at 0.5 uM after 24 hrs by propidium iodide staining based flow cytometric analysis (reference value: 21.6%); assay type: functional; outline: as §2
# [16] = molecular target: T1, Serine/threonine-protein kinase Nek2 (Homo sapiens) (UniProt P51955); assay: Inhibition of recombinant human full length NEK2 using myelin basic protein as substrate incubated for 40 mins by scintillation counting method; outline: as §3
# T1 sequence (whole entry): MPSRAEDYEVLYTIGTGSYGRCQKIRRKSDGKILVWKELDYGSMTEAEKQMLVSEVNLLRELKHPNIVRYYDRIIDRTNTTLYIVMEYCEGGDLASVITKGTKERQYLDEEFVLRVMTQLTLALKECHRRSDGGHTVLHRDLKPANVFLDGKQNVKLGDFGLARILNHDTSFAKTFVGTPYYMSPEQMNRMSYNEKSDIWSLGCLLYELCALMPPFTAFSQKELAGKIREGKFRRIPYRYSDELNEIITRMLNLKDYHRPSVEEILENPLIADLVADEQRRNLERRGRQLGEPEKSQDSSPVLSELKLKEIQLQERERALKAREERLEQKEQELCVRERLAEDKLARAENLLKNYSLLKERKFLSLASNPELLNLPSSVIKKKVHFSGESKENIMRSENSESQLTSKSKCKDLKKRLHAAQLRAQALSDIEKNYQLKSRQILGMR
# Homo sapiens = organism: Homo sapiens; assay: Selectivity index, ratio of Ki for inhibition of recombinant human full length CDK9/Cyclin T1 to Ki for inhibition of recombinant human full length CDK7/Cyclin H
# [17] = molecular target: Cyclin-dependent kinase 9 (Homo sapiens) (UniProt P50750); assay: Inhibition of CDK9 in human A2780 cells assessed as reduction in RNAP2 phosphorylation at ser5 residues after 24 hrs by Western blot analysis; assay type: cell-based; conditions: dose 0.5-5 µM
# Chain of Cyclin-dependent kinase 9 (Homo sapiens) (P50750 whole entry): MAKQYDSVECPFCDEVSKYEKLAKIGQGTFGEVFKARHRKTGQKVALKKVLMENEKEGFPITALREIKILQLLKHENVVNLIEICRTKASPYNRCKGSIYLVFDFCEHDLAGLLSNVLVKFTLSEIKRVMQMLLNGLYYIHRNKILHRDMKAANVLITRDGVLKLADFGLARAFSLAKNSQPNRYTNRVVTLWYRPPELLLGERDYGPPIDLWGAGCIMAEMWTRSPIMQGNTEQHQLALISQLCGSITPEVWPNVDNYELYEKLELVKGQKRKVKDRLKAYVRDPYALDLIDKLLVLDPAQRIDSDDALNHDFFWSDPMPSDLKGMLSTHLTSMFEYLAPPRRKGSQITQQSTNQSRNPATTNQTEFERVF
# [18] = molecular target: Cyclin-dependent kinase 7/ cyclin H (Homo sapiens, UniProt P50613); assay: Inhibition of recombinant human full length CDK7/Cyclin H using peptide as substrate incubated for 40 mins in presence of [gamma-33P]-ATP by scintillation counting method; assay type: protein-complex assay
# Chain of Cyclin-dependent kinase 7/ cyclin H (P51946 whole entry): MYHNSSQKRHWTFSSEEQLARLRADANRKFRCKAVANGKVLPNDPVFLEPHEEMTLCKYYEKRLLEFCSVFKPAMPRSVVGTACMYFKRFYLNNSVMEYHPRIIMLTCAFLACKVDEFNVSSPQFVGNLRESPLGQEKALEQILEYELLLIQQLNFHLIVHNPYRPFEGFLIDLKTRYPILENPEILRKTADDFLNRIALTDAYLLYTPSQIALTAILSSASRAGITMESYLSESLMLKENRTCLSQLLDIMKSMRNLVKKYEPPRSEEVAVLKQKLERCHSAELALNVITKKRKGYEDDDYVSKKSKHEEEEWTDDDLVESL
# Chain of Cyclin-dependent kinase 7/ cyclin H (P50613 whole entry): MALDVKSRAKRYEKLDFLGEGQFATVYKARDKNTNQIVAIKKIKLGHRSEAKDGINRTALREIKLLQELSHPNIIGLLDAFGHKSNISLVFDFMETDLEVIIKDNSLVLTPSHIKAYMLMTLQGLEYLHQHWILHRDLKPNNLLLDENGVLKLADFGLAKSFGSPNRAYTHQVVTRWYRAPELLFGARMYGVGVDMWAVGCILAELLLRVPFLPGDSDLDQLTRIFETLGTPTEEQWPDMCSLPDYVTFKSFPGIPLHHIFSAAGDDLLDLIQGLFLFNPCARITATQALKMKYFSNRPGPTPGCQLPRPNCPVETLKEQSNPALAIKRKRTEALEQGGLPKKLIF
# Outline: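 Radiometric kinase assay with ATP at each kinase's Km(app). IC50 values come from 10-point dose-response curves, and apparent Ki is calculated from IC50 and the kinase's Km(ATP).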
# A2780 [19] = assay: Induction of apoptosis in human A2780 cells assessed as viable cells at 1 uM after 24 hrs by Annexin V-FITC/PI staining based flow cytometric analysis (reference value: 92%); assay type: functional; conditions: read-out: Activity; outline: as §1
# A2780 [20] = assay: Induction of apoptosis in human A2780 cells assessed as viable cells at 0.5 uM after 24 hrs by Annexin V-FITC/PI staining based flow cytometric analysis (reference value: 92%); assay type: functional; conditions: read-out: Activity; outline: as §1
# A2780 [21] = assay: Induction of cell cycle arrest in human A2780 cells assessed as accumulation at pre-G1 phase at 5 uM after 24 hrs by propidium iodide staining based flow cytometric analysis (reference value: 1.2%); assay type: functional
# A2780 [22] = assay: Induction of cell cycle arrest in human A2780 cells assessed as accumulation at S phase at 2 uM after 24 hrs by propidium iodide staining based flow cytometric analysis (reference value: 20%); assay type: functional; outline: as §2
structure (smiles),measurement,setting,value
CNc1nc(C)c(-c2nc(Nc3cccc(N4CCN5CCC4CC5)c3)ncc2C)s1,Activity,A2780 [1],13.1%
same,Activity,A2780 [2],Dose-Dependent Effect
same,Activity,A2780 [3],15.3%
same,GI50,HT-29,2100 nM
same,Activity,A2780 [4],8.3%
same,Activity,A2780 [5],2.5%
same,inhibition,[6],Active
same,Activity,A2780 [7],9.3%
same,Activity,A2780 [8],Active
same,inhibition,[9],Active
same,Activity,A2780 [10],47.2%
same,Activity,A2780 [11],14.4%
same,Activity,A2780 [12],6.5%
same,Activity,A2780 [13],Dose-Dependent Effect
same,Activity,HCT-116,Active
same,GI50,MCF7,1340 nM
same,Activity,A2780 [14],1.9%
same,Activity,A2780 [15],22.2%
same,inhibition,[16],Active
same,Ratio Ki,Homo sapiens,> 50
same,inhibition,[17],Dose-Dependent Effect
same,Ki,[18],546 nM
same,viability at 1 µM,A2780 [19],74.4%
same,viability at 0.5 µM,A2780 [20],88.3%
same,Activity,A2780 [21],34%
same,Activity,A2780 [22],8.3%
